Among the data in ChEMBL document CHEMBL1140988 (Eur J Med Chem, 2008) are Activity and Ki values, retold here.

Experiment [1] addresses T1, Cannabinoid receptor 1 (Homo sapiens, UniProt P21554). Briefly: Displacement of [3H]CP-55940 from human CB1 receptor expressed in CHO cells at 10 uM. The experiment is classed as cell-based. In a few lines: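 Competitive binding on membranes of CHO cells expressing human CB1, run by an outside contract lab. Radioligand was [3H]-CP 55940 at 0.5 nM and test compound was at 10 μM. Non-specific binding was set with an excess of unlabelled ligand. Values are % of control specific binding (displacement), n = 2.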
On the technique in general: Displacement assays read how much labelled ligand stays bound in the presence of the test substance.

For experiment [2], the target named is T2, Cannabinoid receptor 2 (Homo sapiens, UniProt P34972). Briefly: Displacement of [3H]WIN-55212-2 from human CB2 receptor expressed in CHO cells at 10 uM. Type of experiment: cell-based. In a few lines:
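Human CB2 expressed in CHO cell membranes, competitive binding run by an outside contract lab. [3H]-WIN 55212-2 at 0.8 nM was displaced by test compound at 10 μM. Specific binding is total minus non-specific, the latter measured with excess unlabelled ligand. Reported as % displacement of control specific binding, n = 2.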

Experiment [3] deals with T1, Cannabinoid receptor 1. Briefly: biochemical. Type of experiment: cell-based, CHO.
Experiment [4] addresses T2, Cannabinoid receptor 2. Briefly: Displacement of [3H]WIN-55212-2 from human CB2 receptor expressed in CHO cells. Type of experiment: cell-based. In a few lines:
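Non-specific binding was defined with excess unlabelled ligand. Ki was derived from IC50 by the Cheng-Prusoff equation, Ki = IC50/(1 + L/KD), using radioligand concentration and KD.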

T2 sequence (P34972 whole entry): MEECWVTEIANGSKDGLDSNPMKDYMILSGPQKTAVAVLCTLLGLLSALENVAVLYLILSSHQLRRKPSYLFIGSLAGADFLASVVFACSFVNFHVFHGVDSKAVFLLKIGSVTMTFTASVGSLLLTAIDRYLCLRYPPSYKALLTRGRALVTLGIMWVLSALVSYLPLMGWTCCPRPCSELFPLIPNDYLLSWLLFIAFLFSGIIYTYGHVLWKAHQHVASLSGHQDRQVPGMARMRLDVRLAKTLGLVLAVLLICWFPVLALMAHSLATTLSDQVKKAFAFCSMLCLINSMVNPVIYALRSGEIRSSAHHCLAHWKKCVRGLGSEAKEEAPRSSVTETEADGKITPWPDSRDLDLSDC
T1 sequence (P21554 whole entry): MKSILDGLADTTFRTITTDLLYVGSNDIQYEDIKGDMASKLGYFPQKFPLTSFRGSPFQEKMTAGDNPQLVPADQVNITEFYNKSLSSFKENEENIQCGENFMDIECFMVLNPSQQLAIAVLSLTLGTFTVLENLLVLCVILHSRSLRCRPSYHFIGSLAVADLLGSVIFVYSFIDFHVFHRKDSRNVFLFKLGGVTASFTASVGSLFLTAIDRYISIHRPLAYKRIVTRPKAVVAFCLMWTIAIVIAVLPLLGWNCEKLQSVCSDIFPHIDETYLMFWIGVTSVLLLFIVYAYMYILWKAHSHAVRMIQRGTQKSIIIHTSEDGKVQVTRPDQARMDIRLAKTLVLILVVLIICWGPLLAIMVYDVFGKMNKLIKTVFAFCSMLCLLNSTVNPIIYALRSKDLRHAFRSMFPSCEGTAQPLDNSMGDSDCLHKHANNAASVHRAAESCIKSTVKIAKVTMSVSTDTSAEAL

For the compound `O=C(NC1CCCCCC1)c1cnn(-c2ccc(Cl)cc2Cl)c1-c1ccc(Cl)cc1`, the Activity in experiment [1] amounted to 78%; in experiment [2], 50%.
With `O=C(NCCN1CCCCC1)c1cnn(-c2ccc(Cl)cc2Cl)c1-c1ccc(Cl)cc1`, the Activity in experiment [1] came out at 39%; in experiment [2], 14%.
By Ki is commonly meant a measure of affinity in units of concentration, obtained from inhibition or displacement. A lower Ki goes with a stronger hold on the target. As to `O=C(NC1CCCCCC1)c1cnn(-c2ccc(Cl)cc2Cl)c1-c1ccc(I)cc1`, the results for the Activity in experiment [1] and in experiment [2] were 90% and 61%, respectively. This compound gave a Ki in experiment [3] of 1100 nM.
Turning to `O=C(NC1CCCCC1)c1cnn(-c2ccc(Cl)cc2Cl)c1-c1ccc(Cl)cc1`, the Activity amounted to 68% in experiment [1] and 52% in experiment [2].
`O=C(NN1CCCCC1)c1cnn(-c2ccc(Cl)cc2Cl)c1-c1ccc(Br)cc1`: the Activity in experiment [1] worked out at 74%; in experiment [2], 55%.
With `O=C(NC1CC1)c1cnn(-c2ccc(Cl)cc2Cl)c1-c1ccc(Cl)cc1`, the Activity in experiment [1] turned out to be 87%; in experiment [2], 30%. The Ki in experiment [3] came to 850 nM; in experiment [4], 21000 nM.
In the case of `COc1ccc(-c2c(C(=O)NC3CCCCC3)cnn2-c2ccc(Cl)cc2Cl)cc1`, the Activity was 64% in experiment [1] and 76% in experiment [2].
With `O=C(NN1CC2CCCC2C1)c1cnn(-c2ccc(Cl)cc2Cl)c1-c1ccc(Cl)cc1` (centres undefined), the Activity in experiment [1] amounted to 86%; in experiment [2], 56%.
For the compound `CN1CCN(NC(=O)c2cnn(-c3ccc(Cl)cc3Cl)c2-c2ccc(Cl)cc2)CC1`, the results for the Activity in experiment [1] and in experiment [2] were 61% and -23%, respectively. In addition, the inhibition constant (Ki) in experiment [3] was 16000 nM.
Turning to `Cc1ccc(-c2c(C(=O)NC3CCCCC3)cnn2-c2ccc(Cl)cc2Cl)cc1`, the Activity was 48% in experiment [1] and 46% in experiment [2].
Taken in the same sequence, the figures for `O=C(NC12CC3CC(CC(C3)C1)C2)c1cnn(-c2ccc(Cl)cc2Cl)c1-c1ccc(Cl)cc1` were 72% and 22%.
For `CN1CCN(NC(=O)c2cnn(-c3ccc(Cl)cc3Cl)c2-c2ccc(I)cc2)CC1`, the Activity in experiment [1] turned out to be 78%; in experiment [2], 42%.
As to `CN1CCN(NC(=O)c2cnn(-c3ccc(Cl)cc3Cl)c2-c2ccc(Br)cc2)CC1`, the Activity in experiment [1] was 67%; in experiment [2], -12%. Moreover, the Ki in experiment [3] is 2600 nM; in experiment [4], 30000 nM.
For the compound `O=C(NN1CCOCC1)c1cnn(-c2ccc(Cl)cc2Cl)c1-c1ccc(F)cc1`, the figures for the Activity in experiment [1] and in experiment [2] were 30% and -9%, respectively.
Consider `O=C(NN1CCCCCC1)c1cnn(-c2ccc(Cl)cc2Cl)c1-c1ccc(Cl)cc1`, for which the Activity in experiment [1] is 75%; in experiment [2], 64%.
For `O=C(c1cnn(-c2ccc(Cl)cc2Cl)c1-c1ccc(Cl)cc1)N1CCCC1`, the Activity was determined as 49% in experiment [1] and 43% in experiment [2].
The matching figures for `O=C(c1cnn(-c2ccc(Cl)cc2Cl)c1-c1ccc(Cl)cc1)N1CCc2ccccc2C1`: 58% and 69%.
In the case of `O=C(NC1CCCC1)c1cnn(-c2ccc(Cl)cc2Cl)c1-c1ccc(Cl)cc1`, the Activity in experiment [1] was 82%; in experiment [2], 61%.
With `O=C(NN1CCOCC1)c1cnn(-c2ccc(Cl)cc2Cl)c1-c1ccc(Cl)cc1`, the Activity in experiment [1] came to 65%; in experiment [2] it was 12%.
On to `Cc1ccc(-c2c(C(=O)NN3CCCCC3)cnn2-c2ccc(Cl)cc2Cl)cc1`, for which the values for the Activity in experiment [1] and in experiment [2] were 29% and 27%, respectively.
The matching figures for `O=C(NN1CCCCC1)c1cnn(-c2ccc(Cl)cc2Cl)c1-c1ccc(Cl)cc1`: 79% and 37%.
As to `O=C(c1cnn(-c2ccc(Cl)cc2Cl)c1-c1ccc(Cl)cc1)N1CCCCC1`, the Activity was 59% in experiment [1] and 45% in experiment [2].
Consider `O=C(NC1CCCCCCC1)c1cnn(-c2ccc(Cl)cc2Cl)c1-c1ccc(Cl)cc1`, for which the Activity in experiment [1] stood at 84%; in experiment [2], 44%.
For the compound `O=C(NC1CCCCCC1)c1cnn(-c2ccc(Cl)cc2Cl)c1-c1ccc(Br)cc1`, the Activity in experiment [1] was found to be 88%; in experiment [2], 60%. This compound also showed a Ki in experiment [3] of 1100 nM.
`O=C(NC1CC1)c1cnn(-c2ccc(Cl)cc2Cl)c1-c1ccc(I)cc1`: the Activity in experiment [1] came out at 91%; in experiment [2] it was 60%. This compound also showed a Ki in experiment [3] of 210 nM.
With `O=C(NC12CC3CC(CC(C3)C1)C2)c1cnn(-c2ccc(Cl)cc2Cl)c1-c1ccc(I)cc1`, the Activity in experiment [1] was 76%; in experiment [2], 44%.
The matching figures for `O=C(NC1CCCCC1)c1cnn(-c2ccc(Cl)cc2Cl)c1-c1ccc(F)cc1`: 69% and 18%.
Take `COc1ccc(-c2c(C(=O)NN3CCCCC3)cnn2-c2ccc(Cl)cc2Cl)cc1`: the Activity in experiment [1] was determined as 58%; in experiment [2], 70%.
For the compound `O=C(NC1CC1)c1cnn(-c2ccc(Cl)cc2Cl)c1-c1ccc(Br)cc1`, the values for the Activity in experiment [1] and in experiment [2] were 84% and 43%, respectively. This compound came in with an inhibitory constant (Ki) in experiment [3] of 1000 nM.
`O=C(NC1CCCCC1)c1cnn(-c2ccc(Cl)cc2Cl)c1-c1ccc(I)cc1`: the Activity in experiment [1] stood at 64%; in experiment [2], 59%.
The matching figures for `O=C(NN1CCCCC1)c1cnn(-c2ccc(Cl)cc2Cl)c1-c1ccc(F)cc1`: 43% and 7%.
With `O=C(NN1CCCCC1)c1cnn(-c2ccc(Cl)cc2Cl)c1-c1ccc(I)cc1`, the Activity in experiment [1] was 94%; in experiment [2], 84%. The figures for the inhibition constant (Ki) in experiment [3] and in experiment [4] were 1300 nM and 1900 nM, respectively.
As for `O=C(NC1CCCCC1)c1cnn(-c2ccc(Cl)cc2Cl)c1-c1ccc(Br)cc1`, the Activity amounted to 81% in experiment [1] and 44% in experiment [2].
Consider `O=C(NC1CC1)c1cnn(-c2ccc(Cl)cc2Cl)c1-c1ccc(F)cc1`, for which the Activity worked out at 62% in experiment [1] and 7% in experiment [2].
